In ChEMBL document CHEMBL1268816, “Discovery of a series of potent, orally active α,α-disubstituted piperidine NK(1) antagonists” (Bioorg Med Chem Lett, 2010):

Experiments:
[1] = Half life in rat at 10 mg/kg, po; format: ADME, organism-based; parameters: dose 10 mg/kg, route oral; settings: in vivo
Procedure, shortened: (§1)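 Rat pharmacokinetics after oral dosing at 10 mpk (unless otherwise specified), vehicle 20% HPBCD.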

[2] = tested on: Meriones unguiculatus; test: Inhibition of GR-73632-induced foot tapping in Mongolian gerbil assessed as duration of repetitive hind foot tapping pretreated at 0.1 mg/kg, icv before GR-73632 challenge measured after 4 hrs; format: functional; settings: oral, in the assay text read “po” for “icv”
Procedure, shortened: (§2)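 Female Mongolian gerbils given NK1 agonist GR73632 (3 pmol) by icv injection. Test antagonists given orally in 0.4% methylcellulose in distilled water at the indicated dose, at various pretreatment times before agonist. After recovery from anesthesia, animals observed 5 min in clear boxes and hind-foot tapping duration timed. Result expressed as % decrease versus vehicle-treated controls.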

[3] = tested on: Meriones unguiculatus; test: Inhibition of GR-73632-induced foot tapping in Mongolian gerbil assessed as duration of repetitive hind foot tapping pretreated at 1 mg/kg, icv before GR-73632 challenge measured after 4 hrs; format: functional; settings: oral, in the assay text read “po before” for “icv before”; procedure, shortened: as §2
[4] = AUC (0 to 6 hrs) in rat at 10 mg/kg, po; format: ADME, organism-based; parameters: time < 6 hr, dose 10 mg/kg, route oral; settings: plasma; procedure, shortened: as §1
[5] = target: Substance-P receptor (Homo sapiens, UniProt P25103); test: Displacement of [3H]SAr-Met from human recombinant NK1 receptor expressed in CHO cells; format: cell-based
Procedure, shortened: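 Membranes from CHO cells expressing recombinant human NK1 receptor; radioligand [3H]-Sar-Met substance P used near its experimentally derived Kd. Ki derived by Cheng–Prusoff equation. Binding values are the average of two or three independent determinations.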

[6] = Oral bioavailability in rat at 10 mg/kg; format: ADME, organism-based; settings: in vivo; procedure, shortened: as §1
[7] = tested on: Meriones unguiculatus; test: Inhibition of GR-73632-induced foot tapping in Mongolian gerbil assessed as duration of repetitive hind foot tapping pretreated at 0.3 mg/kg, icv before GR-73632 challenge measured after 4 hrs; format: functional; settings: oral, in the assay text read “po” for “icv”; procedure, shortened: as §2
[8] = AUC (0 to 6 hrs) in rat at 5 mg/kg, po after 24 hrs; format: ADME, organism-based; parameters: time < 6 hr, dose 5 mg/kg, route oral; settings: plasma
[9] = AUC (0 to 6 hrs) in rat at 10 mg/kg, po after 6 hrs; format: ADME, organism-based; parameters: time < 6 hr, dose 10 mg/kg, route oral; settings: plasma; procedure, shortened: as §1

Chain of Substance-P receptor (P25103 whole entry): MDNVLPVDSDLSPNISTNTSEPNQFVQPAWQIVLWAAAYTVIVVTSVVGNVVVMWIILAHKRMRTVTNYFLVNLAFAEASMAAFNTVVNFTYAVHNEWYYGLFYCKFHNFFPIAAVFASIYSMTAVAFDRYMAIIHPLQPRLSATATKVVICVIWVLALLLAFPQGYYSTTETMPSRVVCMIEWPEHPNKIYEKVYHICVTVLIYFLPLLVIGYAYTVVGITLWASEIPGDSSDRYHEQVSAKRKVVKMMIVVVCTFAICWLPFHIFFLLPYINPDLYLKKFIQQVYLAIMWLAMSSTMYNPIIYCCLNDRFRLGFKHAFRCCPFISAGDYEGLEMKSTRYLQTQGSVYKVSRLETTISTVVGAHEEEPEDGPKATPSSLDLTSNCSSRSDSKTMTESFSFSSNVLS

Row | SMILES | half-life [1] [h] | AUC(0-t) at 6 h [4] [ng·h/mL] | Ki [5] [nM] | bioavailability [6] [%] | AUC(0-t) at 6 h [8] [ng·h/mL] | AUC(0-t) at 6 h [9] [ng·h/mL] | inhibition in vivo at 0.1 mg/kg [2] [%] | inhibition in vivo at 1 mg/kg [3] [%] | inhibition in vivo at 0.3 mg/kg [7] [%]
1 | CC(=O)N[C@H]1CC[C@@](CO[C@H](C)c2cc(C(F)(F)F)cc(C(F)(F)F)c2)(c2ccccc2)NC1 | 3.2 | 10000 | 0.15 | 63 |  |  | 83 | 100 | 99
2 | C[C@@H](OC[C@@]1(c2ccccc2)CC[C@H](NC(=O)C2CC2)CN1)c1cc(C(F)(F)F)cc(C(F)(F)F)c1 |  | 5260 | 0.23 |  |  |  |  | 100 | 79
3 | C[C@@H](OC[C@@]1(c2ccccc2)CC[C@H](NS(C)(=O)=O)CN1)c1cc(C(F)(F)F)cc(C(F)(F)F)c1 |  | 5940 | 1.03 |  |  |  |  | 90 | 25
4 | C[C@@H](OC[C@@]1(c2ccccc2)CC[C@H](NC2=NCCO2)CN1)c1cc(C(F)(F)F)cc(C(F)(F)F)c1 |  |  | 0.28 |  |  |  |  | 37 | 
5 | C[C@@H](OC[C@@]1(c2ccccc2)CC[C@H](C(N)=O)CN1)c1cc(C(F)(F)F)cc(C(F)(F)F)c1 | 3.4 |  | 0.22 | 68 | 2600 |  |  | 92 | 82
6 | CNC(=O)[C@H]1CC[C@@](CO[C@H](C)c2cc(C(F)(F)F)cc(C(F)(F)F)c2)(c2ccccc2)NC1 |  |  | 0.26 |  |  |  |  | 91 | 29
7 | CCNC(=O)[C@H]1CC[C@@](CO[C@H](C)c2cc(C(F)(F)F)cc(C(F)(F)F)c2)(c2ccccc2)NC1 |  |  | 0.37 |  |  | 3680 |  | 92 | 28
8 | C[C@@H](OC[C@@]1(c2ccccc2)CC[C@H](C(=O)NC2CC2)CN1)c1cc(C(F)(F)F)cc(C(F)(F)F)c1 |  |  | 0.34 |  |  | 1940 |  | 45 | 
9 | C[C@@H](OC[C@@]1(c2ccccc2)CC[C@@H](C(=O)NC2CC2)CN1)c1cc(C(F)(F)F)cc(C(F)(F)F)c1 |  |  | 0.4 |  |  |  |  | 69 | 
10 | FC(F)(F)c1cc(COCC2(c3ccccc3)CCCCN2)cc(C(F)(F)F)c1 (configuration not stated) |  |  | 1 |  |  |  |  |  | 

The next lines start with results.

Row | half-life [1] [h] | AUC(0-t) at 6 h [4] [ng·h/mL] | Ki [5] [nM] | bioavailability [6] [%] | AUC(0-t) at 6 h [8] [ng·h/mL] | AUC(0-t) at 6 h [9] [ng·h/mL] | SMILES | inhibition in vivo at 0.1 mg/kg [2] [%] | inhibition in vivo at 1 mg/kg [3] [%] | inhibition in vivo at 0.3 mg/kg [7] [%]
11 |  | 795 | 0.35 |  |  |  | CC(=O)N[C@@H]1CC[C@@](CO[C@H](C)c2cc(C(F)(F)F)cc(C(F)(F)F)c2)(c2ccccc2)NC1 |  | 76 | 36
12 |  | 1950 | 0.29 |  |  |  | CCC(=O)N[C@H]1CC[C@@](CO[C@H](C)c2cc(C(F)(F)F)cc(C(F)(F)F)c2)(c2ccccc2)NC1 | 50 | 100 | 93
13 |  | 13800 | 0.26 |  |  |  | C[C@@H](OC[C@@]1(c2ccccc2)CC[C@H](N2CCCC2=O)CN1)c1cc(C(F)(F)F)cc(C(F)(F)F)c1 |  | 61 | 
14 |  | 6040 | 0.69 |  |  |  | C[C@@H](OC[C@@]1(c2ccccc2)CC[C@H](NC(N)=O)CN1)c1cc(C(F)(F)F)cc(C(F)(F)F)c1 |  | 96 | 6
15 |  |  | 0.59 |  |  |  | C[C@@H](OC[C@@]1(c2ccccc2)CC[C@H](N2CCNC2=O)CN1)c1cc(C(F)(F)F)cc(C(F)(F)F)c1 |  | 86 | 71
16 |  |  | 0.33 |  |  |  | C[C@@H](OC[C@@]1(c2ccccc2)CC[C@H](Nc2ncccn2)CN1)c1cc(C(F)(F)F)cc(C(F)(F)F)c1 |  | 5 | 
17 |  |  | 0.19 |  |  | 1690 | C[C@@H](OC[C@@]1(c2ccccc2)CC[C@@H](C(N)=O)CN1)c1cc(C(F)(F)F)cc(C(F)(F)F)c1 |  | 90 | 75
18 |  |  | 0.56 |  |  | 166 | CNC(=O)[C@@H]1CC[C@@](CO[C@H](C)c2cc(C(F)(F)F)cc(C(F)(F)F)c2)(c2ccccc2)NC1 |  | 80 | 
19 |  |  | 1.13 |  |  |  | CCNC(=O)[C@@H]1CC[C@@](CO[C@H](C)c2cc(C(F)(F)F)cc(C(F)(F)F)c2)(c2ccccc2)NC1 |  | 78 | 
20 |  |  | 0.3 |  |  |  | C[C@@H](OC[C@@]1(c2ccccc2)CCCCN1)c1cc(C(F)(F)F)cc(C(F)(F)F)c1 |  |  | 
